The values that follow come from ChEMBL document CHEMBL1240406, “Identification of novel human immunodeficiency virus type 1-inhibitory peptides based on the antimicrobial peptide database” (Antimicrob Agents Chemother, 2010).

Where a SMILES comes first, the peptide text is derived from it. [ ]: non-standard residue; d: D form. aThr = C[C@H](O)[C@H](N)C(=O)O A value given as a limit tells only on which side of the number the result lay.

The term EC50 denotes the concentration needed to bring the measured effect to its halfway point.

Series [1] has as its system Human immunodeficiency virus 1. Description: Antiviral activity against HIV1 3B infected in human CEM-SS cells assessed as inhibition of viral replication after 6 days by XTT assay. It is filed as functional, organism-based. The conditions noted are these: Human immunodeficiency virus 1, 3B, CEM-SS, 144 h. The gist of the method:
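Peptides were added in triplicate at six serial concentrations, 0.32–100 μg/ml. Cultures were held at 37°C, 5% CO2 for 6 days, then stained with XTT. EC50 (virus inhibition) and TC50 (cell viability) were derived from the XTT read-out, and TI was taken from these.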

A short description of series [2]: Cytotoxicity against human CEM-SS cells infected with HIV1 3B after 6 days by XTT assay. The class given is cell-based. The conditions noted are these: read-out: TC50.
Series [3] can be described thus: Therapeutic index, ratio of TC50 for human CEM-SS cells infected with HIV1 3B to EC50 for HIV1 3B infected in human CEM-SS cells. It is filed as cell-based. The conditions noted are these: read-out: TI. The gist of the method: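 CEM-SS cells (2.5 × 10^3/well) in RPMI 1640 with 10% heat-inactivated FBS were infected with HIV-1 IIIB (MOI 0.0005–0.001). Peptides were added in triplicate at six serial concentrations, 0.32–100 μg/ml. Cultures were held at 37°C, 5% CO2 for 6 days, then stained with XTT. EC50 (virus inhibition) and TC50 (cell viability) were derived from the XTT read-out, and TI was taken from these.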

For the compound `CC[C@H](C)[C@H](NC(=O)[C@H](CC(C)C)NC(=O)[C@@H]1CCCN1C(=O)[C@H](Cc1ccccc1)NC(=O)[C@H](CC(C)C)NC(=O)[C@@H](N)Cc1ccccc1)C(=O)N[C@H](C(=O)N[C@@H](CO)C(=O)N[C@@H](Cc1ccccc1)C(=O)N[C@@H](CC(C)C)C(=O)N[C@@H](CO)C(=O)N[C@@H](CCCCN)C(=O)N[C@H](C(=O)N[C@@H](CC(C)C)C(=O)O)C(C)C)[C@H](C)O`, the EC50 in series [1] was found to be 16.7 µM. In series [2], the CC50 at 144 h is 34.6 µM. The selectivity ratio in series [3] stood at 2.07.
On to `CC[C@H](C)[C@H](NC(=O)[C@H](CC(C)C)NC(=O)[C@H](C)NC(=O)[C@@H]1CCCN1C(=O)[C@H](CCCNC(=N)N)NC(=O)[C@@H](N)Cc1ccccc1)C(=O)N[C@H](C(=O)N[C@@H](CCCNC(=N)N)C(=O)N[C@H](C(=O)N[C@@H](CCCCN)C(=O)NCC(=O)N[C@H](C(=O)N[C@@H](CCCNC(=N)N)C(=O)N[C@@H](CC(C)C)C(=O)O)[C@H](C)O)[C@H](C)O)C(C)C` [Hyposin-5] (H-FRPALIVR[aThr]KG[aThr]RL-OH), for which the EC50 in series [1] was above 61.4 µM. In series [2], the CC50 at 144 h was above 61.4 µM.
Regarding `CC[C@H](C)[C@H](NC(=O)[C@@H]1CCCN1C(=O)[C@H](Cc1cnc[nH]1)NC(=O)[C@H](CCCCN)NC(=O)[C@@H]1CCCN1C(=O)[C@@H](N)CCCNC(=N)N)C(=O)N[C@@H](CCCCN)C(=O)N[C@@H](Cc1cnc[nH]1)C(=O)N[C@@H](CCC(N)=O)C(=O)NCC(=O)N[C@@H](CC(C)C)C(=O)N1CCC[C@H]1C(=O)N[C@@H](CCC(N)=O)C(=O)N[C@@H](CCC(=O)O)C(=O)N[C@H](C(=O)N[C@@H](CC(C)C)C(=O)N[C@@H](CC(N)=O)C(=O)N[C@@H](CCC(=O)O)C(=O)N[C@@H](CC(N)=O)C(=O)N[C@@H](CC(C)C)C(=O)N[C@@H](CC(C)C)C(=O)N[C@@H](CCCNC(=N)N)C(=O)N[C@@H](Cc1ccccc1)C(=O)O)C(C)C` [ISRACIDIN], the EC50 in series [1] is above 36.2 µM. Further, the CC50 at 144 h in series [2] is above 36.2 µM.
Regarding `CC[C@H](C)[C@H](NC(=O)[C@H](CO)NC(=O)[C@H](CC(C)C)NC(=O)[C@H](Cc1ccccc1)NC(=O)CN)C(=O)N[C@@H](CC(C)C)C(=O)N[C@@H](CCCCN)C(=O)N[C@@H](CCCCN)C(=O)N[C@H](C(=O)N[C@@H](CC(C)C)C(=O)N1CCC[C@H]1C(=O)N[C@@H](CCCCN)C(=O)N[C@H](C(=O)N[C@@H](CCSC)C(=O)N[C@@H](C)C(=O)N[C@@H](Cc1cnc[nH]1)C(=O)N[C@@H](CCSC)C(=O)N[C@@H](CCCCN)C(N)=O)C(C)C)C(C)C` [MELECTIN], the CC50 at 144 h in series [2] amounted to 7.75 µM.
In the case of `CC[C@H](C)[C@H](NC(=O)[C@H](CCCNC(=N)N)NC(=O)[C@H](CC(C)C)NC(=O)[C@H](CCC(N)=O)NC(=O)[C@H](CCCCN)NC(=O)[C@H](CC(C)C)NC(=O)[C@H](CC(C)C)NC(=O)[C@H](CC(C)C)NC(=O)[C@@H](NC(=O)[C@H](CCCCN)NC(=O)[C@H](CC(=O)O)NC(=O)[C@H](C)NC(=O)[C@@H](NC(=O)[C@H](CCCCN)NC(=O)[C@H](CCCCN)NC(=O)[C@H](CC(=O)O)NC(=O)[C@@H](NC(=O)[C@@H](N)Cc1cnc[nH]1)C(C)C)C(C)C)C(C)C)C(=O)N[C@@H](CCSC)C(=O)N[C@@H](CCCNC(=N)N)C(=O)N[C@@H](CC(C)C)C(=O)N[C@@H](CC(C)C)C(=O)N[C@H](C(=O)N[C@@H](CCCNC(=N)N)C(=O)N[C@@H](CC(C)C)C(=O)O)[C@@H](C)O` [SPINIGERIN], the EC50 in series [1] was determined as 3.05 µM. The CC50 at 144 h in series [2] is above 33.3 µM. For the same compound, the selectivity ratio in series [3] is above 10.9.
As for `Cc1cn([C@H]2C[C@H](N=[N+]=[N-])[C@@H](CO)O2)c(=O)[nH]c1=O` [ZIDOVUDINE], the CC50 at 144 h in series [2] is above 0.5 µM.
The same measure, in the same setting: for “H-FFHHIFRGIVHVGKTIHRLVTG-OH [Piscidin 3]” the value was 6.9 µM.
For the compound H-GAWKNFWSSLRKGFYDGEAGRAIRR-OH, in series [1], the EC50 was above 34.1 µM. Further, the CC50 at 144 h in series [2] was above 34.1 µM.
Turning to H-GFGKAFHSVSNFAKKHKTA-NH2 [STYELIN A], the EC50 in series [1] is above 48.5 µM. Moreover, the CC50 at 144 h in series [2] is above 48.5 µM.
With H-GFKDLLKGAAKALVKTVLF-NH2 [Ascaphin-8], the EC50 in series [1] was determined as 1.2 µM. Also, the CC50 at 144 h in series [2] was 2.9 µM. Also, the selectivity ratio in series [3] was 2.4.
As to H-GFKRIVQRIKDFLRNLV-NH2, the EC50 in series [1] worked out at 0.76 µM. The CC50 at 144 h in series [2] was found to be 10.8 µM. In addition, the selectivity ratio in series [3] was 14.2.
With H-GFLDIIEKIAKSW-OH, in series [1], the EC50 was 10.5 µM. Besides, in series [2], the CC50 at 144 h was above 65.8 µM. Further, the selectivity ratio in series [3] is above 6.3.
For H-GIFDKLAKEISIW-OH, the EC50 in series [1] was above 65.8 µM. The CC50 at 144 h in series [2] was above 65.8 µM.
In the case of H-GIIDIAKKLFESW-OH, the EC50 in series [1] came out at 20.1 µM. Also, the CC50 at 144 h in series [2] is above 65.8 µM. For the same compound, the selectivity ratio in series [3] is above 3.3.
The matching figures for “H-GIWDTIKSMGKVFAGKILQNL-NH2 [Brevinin-2]”: 1.65 µM, 7.42 µM and 4.49.
Take H-GIWSDLAEIIKKF-OH: the CC50 at 144 h in series [2] was above 65.8 µM.
For the compound H-GKPRPYSPRPTSHPRPIRV-OH [DROSOCIN], the EC50 in series [1] was above 45.5 µM. Besides, the CC50 at 144 h in series [2] was above 45.5 µM.
On to “H-GLADFLNKAVGKVVDFVKS-NH2 [Desertcolin 1]”, for which, in series [1], the EC50 was above 49.9 µM. For the same compound, the CC50 at 144 h in series [2] was above 49.9 µM.
Regarding H-GLFDIIKKIAESW-OH, in series [1], the EC50 is 11.7 µM. Also, the CC50 at 144 h in series [2] was found to be 37 µM. Also, the selectivity ratio in series [3] worked out at 3.2.
“H-GLLGLLGSVVSHVVPAIVGHF-NH2 [Maculatin 1.3]”: the EC50 in series [1] was found to be 4 µM. In addition, the CC50 at 144 h in series [2] came to 8.02 µM. In series [3], the selectivity ratio turned out to be 2.01.
For the compound H-GLNTLKKVFQGLHEAIKLINNHVQ-OH, in series [1], the EC50 stood at 35.7 µM. Further, the CC50 at 144 h in series [2] is above 36.8 µM.
As for H-GLRRLLGRLLRRLGRLLLR-OH, the EC50 in series [1] turned out to be 4.4 µM. For the same compound, the CC50 at 144 h in series [2] worked out at 25.7 µM. In series [3], the selectivity ratio was 5.8.
The matching figures for H-GLRSKIWLWVLLMIWQESNKFKKM-OH: 31.6 µM, above 32.9 µM and above 1.04.
With H-GLRSRIWLWVLLMIWQESNRFKRM-OH, in series [1], the EC50 came to 1.25 µM. For the same compound, the CC50 at 144 h in series [2] was above 32.1 µM. The selectivity ratio in series [3] was above 25.7.
In the case of H-GLWEKIDKFASII-OH, the half-maximal effective concentration (EC50) in series [1] is above 65.8 µM. The CC50 at 144 h in series [2] was above 65.8 µM.
Turning to H-GMASKAGAIAGKIAKVALKAL-NH2, in series [1], the EC50 is above 50.8 µM. In addition, the CC50 at 144 h in series [2] was above 50.8 µM.
Take H-GNNRPVYIPQPRPPHPRI-OH [Apidaecin IA]: in series [1], the EC50 was above 47.4 µM. Further, the CC50 at 144 h in series [2] was above 47.4 µM.
H-GWFDIIKKIASEL-OH: the EC50 in series [1] stood at 10.7 µM. The CC50 at 144 h in series [2] was 38.9 µM. Further, the selectivity ratio in series [3] worked out at 3.6.
With H-ILGPVLGLVSDTLDDVLGIL-OH, the EC50 in series [1] was above 49.4 µM. Also, in series [2], the CC50 at 144 h was above 49.4 µM.
For the compound H-INLKAIAALAKKLL-OH, the EC50 in series [1] is above 67.6 µM. Moreover, the CC50 at 144 h in series [2] is above 67.6 µM.
As to H-KGRGKQGGKVRAKAKTRSS-OH [Parasin I], the EC50 in series [1] is above 50 µM. Also, the CC50 at 144 h in series [2] is above 50 µM.
With H-NLVSGLIEARKYLEQLHRKLKNRKV-OH, the EC50 in series [1] is above 33.3 µM. Further, in series [2], the CC50 at 144 h was above 33.3 µM.
In the case of H-RQRVEELSKFSKKGAAARRRK-OH [Misgurin], the EC50 in series [1] is above 40 µM. Besides, the CC50 at 144 h in series [2] was above 40 µM.
As to H-VDKPDYRPRPRPPNM-OH [Metalnikowin I], the EC50 in series [1] was above 54.4 µM. For the same compound, in series [2], the CC50 at 144 h was above 54.4 µM.
